In ChEMBL document CHEMBL1123747, “N-methyl derivatives of the 5-HT2 agonist 1-(4-bromo-2,5-dimethoxyphenyl)-2-aminopropane” (J Med Chem, 1987):
Active and inactive are the calls of the source. The calls are words filed in the database; no cut-off is given here.

How the values were obtained:
[1] = organism: Rattus norvegicus; test: The number of responses made on the (R)(-)-DOB appropriate level, generation studies was calculated at dose 2.0 mg / kg; format: functional
How it was run: (§1)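 Male Sprague-Dawley rats (n = 6) were trained on a two-lever operant task for sweetened-milk reward to discriminate 0.2 mg/kg (R)-(-)-DOB-HCl ip from 1.0 mL/kg 0.9% saline, with a VI 15-s schedule and 15-min sessions. Test doses were given ip 15 min before a 2.5-min extinction session, in random order, to groups of 3-6 rats. Read-out was % drug-lever responses; fewer than five total responses counted as disrupted.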

[2] = target: T1, Serotonin 2 (5-HT2) receptor (Rattus norvegicus, UniProt P30994+P08909+P14842); test: Affinity towards [3H]- ketanserin-labeled 5-hydroxytryptamine 2 receptor sites in rat cortical homogenates
How it was run: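 Label was 0.4 nM [3H]ketanserin, with 11 competitor concentrations run in triplicate and nonspecific binding defined by 1 μM cinanserin. Bound ligand was filtered onto glass fibre and counted by scintillation. IC50 came from nonlinear regression; Ki = IC50/(1+[D]/KD).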

[3] = organism: Rattus norvegicus; test: The mean responses per minute during the 2.5 min extinction session in the stimulus-generation studies was calculated at dose 0.7 mg / kg; format: functional
How it was run: (§2)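 Rats were trained on a two-lever drug-versus-saline discrimination (0.2 mg/kg ip training dose, VI 15-s, food reward). Challenge doses were given ip 15 min before a 2.5-min extinction test, in random order, to groups of 3–6 rats, with at least three training sessions between tests. Response rate is responses per minute over the extinction session.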

[4] = organism: Rattus norvegicus; test: The number of animals responding per number of animals receiving the drug(3/4) in the stimulus-generation studies, was calculated at dose 2.2 mg / kg; format: functional
How it was run: (§3)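 Male Sprague-Dawley rats were trained to discriminate 0.2 mg/kg ip training drug from saline (two levers, VI 15-s, milk reward). Test doses were given ip 15 min pre-session in random order to groups of 3–6. In the 2.5-min extinction session, rats making fewer than five total responses were counted as disrupted. N is animals responding over animals dosed.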

[5] = organism: Rattus norvegicus; test: The mean responses per minute during the 2.5 min extinction session in the stimulus-generation studies was calculated at dose 2.0 mg / kg; format: functional; how it was run: as §2
[6] = organism: Rattus norvegicus; test: The mean responses per minute during the 2.5 min extinction session in the stimulus-generation studies was calculated at dose 2.2 mg / kg; format: functional; how it was run: as §2
[7] = organism: Rattus norvegicus; test: The number of responses made on the (R)(-)-DOB appropriate level, generation studies was calculated at dose 2.2 mg / kg; format: functional; how it was run: as §1
[8] = target: T1, Serotonin 2 (5-HT2) receptor; test: Affinity towards [3H]- DOB -labeled 5-hydroxytryptamine 2 receptor sites in rat cortical homogenates
[9] = organism: Rattus norvegicus; test: The number of animals responding per number of animals receiving the drug (3/3)in the stimulus-generation studies, was calculated at dose 1.2 mg / kg; format: functional; how it was run: as §3
[10] = organism: Rattus norvegicus; test: The number of animals responding per number of animals receiving the drug (4/4)in the stimulus-generation studies, was calculated at dose 0.7 mg / kg; format: functional; how it was run: as §3
[11] = organism: Rattus norvegicus; test: The mean responses per minute during the 2.5 min extinction session in the stimulus-generation studies was calculated at dose 1.2 mg / kg; format: functional; how it was run: as §2
[12] = organism: Rattus norvegicus; test: The number of responses made on the (R)(-)-DOB appropriate level, generation studies was calculated at dose 1.2 mg / kg; format: functional; how it was run: as §1
[13] = organism: Rattus norvegicus; test: The number of responses made on the (R)(-)-DOB appropriate level, generation studies was calculated at dose 0.7 mg / kg; format: functional; how it was run: as §1
[14] = organism: Rattus norvegicus; test: The number of animals responding per number of animals receiving the drug (4/4)in the stimulus-generation studies, was calculated at dose 2.0 mg / kg; format: functional; how it was run: as §3
[15] = tested on: Rattus norvegicus; test: The number of animals responding per number of animals receiving the drug(3/4) in the stimulus-generation studies was calculated at dose 1.2 mg/kg; format: functional; how it was run: as §3
[16] = tested on: Rattus norvegicus; test: The mean responses per minute during the 2.5 min extinction session in the stimulus-generation studies was calculated at dose 0.3 mg/kg; format: functional; how it was run: as §2
[17] = tested on: Rattus norvegicus; test: The number of responses made on the (R)(-)-DOB appropriate lever, generation studies was calculated at dose 0.6 mg/kg; format: functional; how it was run: as §1
[18] = tested on: Rattus norvegicus; test: The number of responses made on the (R)(-)-DOB appropriate lever, generation studies was calculated at dose 1.4 mg/kg; NR means not responding; format: functional, organism-based; parameters: dose 1.4 mg/kg; how it was run: as §1
[19] = tested on: Rattus norvegicus; test: The number of responses made on the (R)(-)-DOB appropriate lever, generation studies was calculated at dose 1.3 mg/kg; format: functional; how it was run: as §1
[20] = tested on: Rattus norvegicus; test: The number of responses made on the (R)(-)-DOB appropriate lever, generation studies was calculated at dose 1.5 mg/kg; NR means not responding; format: functional, organism-based; parameters: dose 1.5 mg/kg; how it was run: as §1
[21] = tested on: Rattus norvegicus; test: The number of responses made on the (R)(-)-DOB appropriate lever, generation studies was calculated at dose 0.3 mg/kg; format: functional; how it was run: as §1
[22] = tested on: Rattus norvegicus; test: The number of animals responding per number of animals receiving the drug (4/4)in the stimulus-generation studies was calculated at dose 0.6 mg/kg; format: functional; how it was run: as §3
[23] = tested on: Rattus norvegicus; test: The number of animals responding per number of animals receiving the drug (3/3)in the stimulus-generation studies was calculated at dose 1.0 mg/kg; format: functional; how it was run: as §3
[24] = tested on: Rattus norvegicus; test: The number of responses made on the (R)(-)-DOB appropriate lever, generation studies was calculated at dose 1.0 mg/kg; format: functional; how it was run: as §1
[25] = tested on: Rattus norvegicus; test: The number of animals responding per number of animals receiving the drug (2/6)in the stimulus-generation studies was calculated at dose 1.5 mg/kg; format: functional; how it was run: as §3
[26] = tested on: Rattus norvegicus; test: The mean responses per minute during the 2.5 min extinction session in the stimulus-generation studies was calculated at dose 1.3 mg/kg; format: functional; how it was run: as §2
[27] = tested on: Rattus norvegicus; test: The number of animals responding per number of animals receiving the drug(2/6) in the stimulus-generation studies was calculated at dose 1.4 mg/kg; format: functional; how it was run: as §3
[28] = tested on: Rattus norvegicus; test: The mean responses per minute during the 2.5 min extinction session in the stimulus-generation studies was calculated at dose 0.6 mg/kg; format: functional; how it was run: as §2
[29] = tested on: Rattus norvegicus; test: The number of responses made on the (R)(-)-DOB appropriate lever, generation studies was calculated at dose 1.2 mg/kg; format: functional; how it was run: as §1
[30] = tested on: Rattus norvegicus; test: The number of animals responding per number of animals receiving the drug (3/3) in the stimulus-generation studies was calculated at dose 0.3 mg/kg; format: functional; how it was run: as §3
[31] = tested on: Rattus norvegicus; test: The mean responses per minute during the 2.5 min extinction session in the stimulus-generation studies was calculated at dose 1.2 mg/kg; format: functional; how it was run: as §2
[32] = tested on: Rattus norvegicus; test: The number of animals responding per number of animals receiving the drug (5/5)in the stimulus-generation studies was calculated at dose 1.3 mg/kg; format: functional; how it was run: as §3
[33] = organism: Rattus norvegicus; test: The compound was tested for effective dose ( ED 50) against stimulus generation with rats trained to discriminate (R) (-)-DOB from saline; format: functional
How it was run: (§4)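 Male Sprague-Dawley rats (n = 6) on a two-lever operant task for sweetened milk, VI 15-s schedule. Trained to discriminate 0.2 mg/kg ip training drug from 1.0 mL/kg 0.9% saline, 15 min pre-session. Test doses were given ip in random order to groups of 3–6, with 15-min pretreatment and a 2.5-min extinction session. ED50 was calculated from dose-response data.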

[34] = tested on: Rattus norvegicus; test: The mean responses per minute during the 2.5 min extinction session in the stimulus-generation studies was calculated at dose 1.0 mg/kg; format: functional; how it was run: as §2
[35] = organism: Rattus norvegicus; test: The mean responses per minute during the 2.5 min extinction session in the stimulus-generation studies was calculated at dose 0.03 mg / kg; format: functional; how it was run: as §2
[36] = organism: Rattus norvegicus; test: The number of responses made on the (R)(-)-DOB appropriate level, generation studies was calculated at dose 0.01 mg / kg; format: functional; how it was run: as §1
[37] = organism: Rattus norvegicus; test: The mean responses per minute during the 2.5 min extinction session in the stimulus-generation studies was calculated at dose 0.05 mg / kg; format: functional; how it was run: as §2
[38] = organism: Rattus norvegicus; test: The mean responses per minute during the 2.5 min extinction session in the stimulus-generation studies was calculated at dose 0.01 mg / kg; format: functional; how it was run: as §2
[39] = organism: Rattus norvegicus; test: The number of animals responding per number of animals receiving the drug (4/4)in the stimulus-generation studies was calculated at dose 0.20 mg / kg; format: functional; details: dose 0.2 mg / kg; how it was run: as §3
[40] = organism: Rattus norvegicus; test: The number of animals responding per number of animals receiving the drug(4/4) in the stimulus-generation studies was calculated at dose 0.01 mg / kg; format: functional; how it was run: as §3
[41] = organism: Rattus norvegicus; test: The number of animals responding per number of animals receiving the drug(5/5) in the stimulus-generation studies was calculated at dose 0.03 mg / kg; format: functional; how it was run: as §1
[42] = organism: Rattus norvegicus; test: The number of responses made on the (R)(-)-DOB appropriate level, generation studies was calculated at dose 0.05 mg / kg; format: functional; how it was run: as §1
[43] = organism: Rattus norvegicus; test: The number of responses made on the (R)(-)-DOB appropriate level, generation studies was calculated at dose 0.03 mg / kg; format: functional; how it was run: as §1
[44] = organism: Rattus norvegicus; test: The number of responses made on the (R)(-)-DOB appropriate level, generation studies was calculated at dose 0.20 mg / kg; format: functional; details: dose 0.2 mg / kg; how it was run: as §1
[45] = organism: Rattus norvegicus; test: The mean responses per minute during the 2.5 min extinction session in the stimulus-generation studies was calculated at dose 0.10 mg / kg; format: functional; details: dose 0.1 mg / kg; how it was run: as §2
[46] = organism: Rattus norvegicus; test: The mean responses per minute during the 2.5 min extinction session in the stimulus-generation studies was calculated at dose 0.20 mg / kg; format: functional; details: dose 0.2 mg / kg; how it was run: as §2
[47] = organism: Rattus norvegicus; test: The number of animals responding per number of animals receiving the drug(4/4)in the stimulus-generation studies was calculated at dose 0.10 mg / kg; format: functional; details: dose 0.1 mg / kg; how it was run: as §1
[48] = organism: Rattus norvegicus; test: The number of responses made on the (R)(-)-DOB appropriate level, generation studies was calculated at dose 0.10 mg / kg; format: functional; details: dose 0.1 mg / kg; how it was run: as §1
[49] = organism: Rattus norvegicus; test: 1 The compound was tested for effective dose ( ED 50) against stimulus generation with rats trained to discriminate (R) (-)-DOB from saline.; format: functional; how it was run: as §4
[50] = organism: Rattus norvegicus; test: The number of animals responding per number of animals receiving the drug (5/5)in the stimulus-generation studies was calculated at dose 0.05 mg / kg; format: functional; how it was run: as §3

SMILES: COc1cc(CC(C)[N+](C)(C)C)c(OC)cc1Br.[I-] (configuration not stated)
- Responding [1]: 38%
- Ki [2]: > 25 µM
- Response rate [3]: 16.2
- No. of animals responding/animals receiving drug [4]: 3
- Response rate [5]: 7.3
- Response rate [6]: 3.7
- Responding [7]: 3%
- Ki [8]: 8.25 µM
- No. of animals responding/animals receiving drug [9]: 3
- No. of animals responding/animals receiving drug [10]: 4
- Response rate [11]: 11.9
- Responding [12]: 9%
- Responding [13]: 3%
- No. of animals responding/animals receiving drug [14]: 4

SMILES: CNC(C)Cc1cc(OC)c(Br)cc1OC (configuration not stated)
- No. of animals responding/animals receiving drug [15]: 3
- Response rate [16]: 11.6
- Responding [17]: 28%
- Responding [18]: inactive
- Ki [2]: 0.079 µM
- Responding [19]: 82%
- Responding [20]: inactive
- Responding [21]: 12%
- No. of animals responding/animals receiving drug [22]: 4
- No. of animals responding/animals receiving drug [23]: 3
- Responding [24]: 50%
- No. of animals responding/animals receiving drug [25]: 2
- Response rate [26]: 8
- No. of animals responding/animals receiving drug [27]: 2
- Response rate [28]: 13.6
- Ki [8]: 0.0077 µM
- Responding [29]: 70%
- No. of animals responding/animals receiving drug [30]: 3
- Response rate [31]: 13.3
- No. of animals responding/animals receiving drug [32]: 5
- ED50 [33]: 0.82 mg/kg
- Response rate [34]: 12

SMILES: COc1cc(C[C@@H](C)N)c(OC)cc1Br
- Response rate [35]: 11.8
- Responding [36]: 5%
- Response rate [37]: 12
- Response rate [38]: 12.5
- No. of animals responding/animals receiving drug [39]: 4
- No. of animals responding/animals receiving drug [40]: 4
- No. of animals responding/animals receiving drug [41]: 5
- Responding [42]: 58%
- Responding [43]: 21%
- Responding [44]: 98%
- Response rate [45]: 10.8
- Response rate [46]: 12.3
- No. of animals responding/animals receiving drug [47]: 4
- Responding [48]: 64%
- ED50 [49]: 0.05 mg/kg
- No. of animals responding/animals receiving drug [50]: 5
